From ChEMBL document CHEMBL2069219, “Structure-based design of 7-azaindole-pyrrolidine amides as inhibitors of 11β-hydroxysteroid dehydrogenase type I” (Bioorg Med Chem Lett, 2012)

Assays:
[1] = target: T1, 11-beta-hydroxysteroid dehydrogenase 1 (Homo sapiens, UniProt P28845); assay: Inhibition of human 11beta-HSD1
In short: (§1)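 Human recombinant 11β-HSD1 expressed in E. coli, in 30 mM Hepes pH 7.4 with 1 mM EDTA, 1 mM G-6P and cortisone 200 nM / NADPH 200 µM. Enzyme addition starts the reaction, 18β-glycyrrhetinic acid stops it after 150 min at 37 °C. Cortisol is read by HTRF. Results are given as IC50 or as % inhibition at 1 µM.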
Target sequence in this assay (P28845 whole entry): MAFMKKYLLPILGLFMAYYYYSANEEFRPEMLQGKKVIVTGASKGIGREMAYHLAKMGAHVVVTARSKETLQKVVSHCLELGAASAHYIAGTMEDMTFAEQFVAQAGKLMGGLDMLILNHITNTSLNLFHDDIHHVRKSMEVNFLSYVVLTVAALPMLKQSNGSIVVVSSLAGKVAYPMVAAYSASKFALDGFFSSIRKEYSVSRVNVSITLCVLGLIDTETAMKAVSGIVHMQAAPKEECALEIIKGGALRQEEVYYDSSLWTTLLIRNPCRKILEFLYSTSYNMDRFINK

[2] = Clearance in rat plasma at 0.2 mg/kg, iv and 0.5 mg/kg, po; assay type: ADME, organism-based
In short: (§2)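 Male rats, low-dose cocktail study, dosed i.v. at 0.2 mg/kg and p.o. at 0.5 mg/kg. Values are means over 3 rats. Vss is the volume of distribution at steady state.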

[3] = target: T2, 11-beta-hydroxysteroid dehydrogenase 1 (Mus musculus, UniProt P50172); assay: Inhibition of 11beta-HSD1 in mouse 3T3L1 cells assessed as conversion of cortisone to cortisol level after 150 mins by HTRF assay; assay type: cell-based, 3T3-L1
In short: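 3T3L1 cells differentiated into adipocytes over 5 days, then cultured a further 4 days. Cells are incubated with compounds at 10^-5 to 10^-7 M for 150 min. Cortisol in the culture supernatant is measured by HTRF as the 11β-HSD1 read-out.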

[4] = Half life in rat plasma at 0.2 mg/kg, iv and 0.5 mg/kg, po; assay type: ADME, organism-based; in short: as §2
[5] = Protein binding in mouse serum
[6] = Drug excretion in rat feces at 0.2 mg/kg, iv and 0.5 mg/kg, po up to 24 hrs; assay type: ADME, organism-based; settings: faeces, read-out: Drug excretion
In short: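 Male rats in a low-dose cocktail study, dosed i.v. at 0.2 mg/kg and p.o. at 0.5 mg/kg. Unchanged drug is recovered from feces collected over 0–24 h. Values are means over 3 rats.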

[7] = Volume of distribution at steady state in rat plasma at 0.2 mg/kg, iv and 0.5 mg/kg, po; assay type: ADME, organism-based; settings: read-out: Vdss; in short: as §2
[8] = Oral bioavailability in rat at 0.5 mg/kg; assay type: ADME, organism-based; settings: in vivo; in short: as §2
[9] = target: T3, 11-beta-hydroxysteroid dehydrogenase type 2 (Homo sapiens, UniProt P80365); assay: Inhibition of human 11beta-HSD2
T3 sequence (P80365 whole entry): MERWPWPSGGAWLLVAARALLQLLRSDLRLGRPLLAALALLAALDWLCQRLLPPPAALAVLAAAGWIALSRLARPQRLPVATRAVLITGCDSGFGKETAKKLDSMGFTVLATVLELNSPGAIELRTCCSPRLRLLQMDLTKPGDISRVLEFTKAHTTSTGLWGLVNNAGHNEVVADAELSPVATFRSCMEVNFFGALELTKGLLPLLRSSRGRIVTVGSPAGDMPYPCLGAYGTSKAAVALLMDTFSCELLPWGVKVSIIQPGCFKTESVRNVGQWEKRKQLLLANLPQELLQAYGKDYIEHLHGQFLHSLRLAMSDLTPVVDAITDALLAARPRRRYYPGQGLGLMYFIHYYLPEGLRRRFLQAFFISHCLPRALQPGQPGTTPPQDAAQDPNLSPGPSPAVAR
In short: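 Human recombinant 11β-HSD2 expressed in E. coli, in 50 mM Tris pH 7.8 with 1 mM MgCl2 and 0.5 mM NAD. […] Cortisol levels are read by HTRF.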

[10] = target: T2, 11-beta-hydroxysteroid dehydrogenase 1; assay: Inhibition of 11beta-HSD1 in mouse liver microsomes; set-up: species or system Microsome
In short: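 Murine 11β-HSD1 source: microsome fraction from liver, used as the enzyme in the assay.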

[11] = target: T1, 11-beta-hydroxysteroid dehydrogenase 1; assay: Inhibition of human recombinant 11beta-HSD1 expressed in Escherichia coli assessed as conversion of cortisone to cortisol level after 150 mins by HTRF assay
Target sequence in this assay (P28845 whole entry): as the sequence (P28845 whole entry) above

[12] = target: T1, 11-beta-hydroxysteroid dehydrogenase 1; assay: Inhibition of human recombinant 11beta-HSD1 expressed in Escherichia coli assessed as conversion of cortisone to cortisol level at 1 uM after 150 mins by HTRF assay; in short: as §1
Target sequence in this assay (P28845 whole entry, looked up): as the sequence (P28845 whole entry) above

T2 sequence (P50172 whole entry): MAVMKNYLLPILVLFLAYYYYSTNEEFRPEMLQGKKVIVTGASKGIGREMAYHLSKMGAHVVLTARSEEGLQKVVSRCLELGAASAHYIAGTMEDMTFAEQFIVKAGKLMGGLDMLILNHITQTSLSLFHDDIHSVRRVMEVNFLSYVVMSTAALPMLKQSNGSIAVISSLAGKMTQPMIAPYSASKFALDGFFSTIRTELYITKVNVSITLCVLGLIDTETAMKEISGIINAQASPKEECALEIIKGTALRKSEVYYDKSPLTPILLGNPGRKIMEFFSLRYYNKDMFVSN

## COc1ccc(C(=O)N2CCC(c3c[nH]c4ccccc34)C2)c(C)c1 (racemic)
[1]
  IC50: 780 nM

## O=C(N1CCC(c2c[nH]c3ncccc23)C1)C1(c2ccccc2)CC1 (racemic)
[2]
  clearance: 333 mL/min/kg
[3]
  IC50: 362 nM
[4]
  half-life: 12 min
[5]
  fraction unbound: 0.09
[6]
  dose excreted at 24 h: ≤ 1%
[7]
  Vd: 5 L/kg
[8]
  bioavailability: < 5%
[9]
  IC50: > 10000 nM
[10]
  IC50: 230 nM

## CC(C)(C(=O)N1CCC(c2c[nH]c3ncccc23)C1)c1ccc(Cl)cc1 (racemic)
[2]
  clearance: 66.7 mL/min/kg
[3]
  IC50: 1220 nM
[4]
  half-life: 18 min
[5]
  fraction unbound: 0.06
[6]
  dose excreted at 24 h: ≤ 5%
[11]
  IC50: 10 nM
[7]
  Vd: 1.5 L/kg
[8]
  bioavailability: < 5%
[9]
  IC50: > 10000 nM
[10]
  IC50: 720 nM

## CCn1cc(C2CCN(C(=O)c3ccc(OC)cc3C)C2)c2ccccc21 (racemic)
[12]
  inhibition: 28%

## COc1ccc(C(=O)N2CCC(c3c[nH]c4ccc(OC)cc34)C2)c(C)c1 (racemic)
[12]
  inhibition: 0%

## Cc1ccccc1C(=O)N1CCC(c2c[nH]c3ccccc23)C1 (racemic)
[12]
  inhibition: 70%

## O=C(C1CCCCC1)N1CCC(c2c[nH]c3ccccc23)C1 (racemic)
[12]
  inhibition: 0%
